We go through one protein from ChEMBL document CHEMBL3525986, “Nicotinamide N-oxidation by CYP2E1 in human liver microsomes” (Drug Metab Dispos, 2013).

Substrate in the series: NC(=O)c1cccnc1
The experiment in a line: Drug metabolism in human liver microsomes assessed as CYP2E1-mediated nicotinamide N-oxide formation after 30 mins by HPLC analysis. Format: ADME. An outline of the steps: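 Pooled human liver microsomes at 1 mg/ml in 0.1 M NaH2PO4, pH 7.4, with 1mM NADPH were preincubated 2 min at 37°C. NAM was added at varied concentrations and run 30 min, then stopped with ice-cold methanol. N-oxide was measured by HILIC HPLC with UV at 254 nm against a standard curve. Km and Vmax came from a Michaelis-Menten nonlinear fit. Triplicates.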

B1: Cytochrome P450 2E1 (Homo sapiens) (protein)
chain: MSALGVTVALLVWAAFLLLVSMWRQVHSSWNLPPGPFPLPIIGNLFQLELKNIPKSFTRLAQRFGPVFTLYVGSQRMVVMHGYKAVKEALLDYKDEFSGRGDLPAFHAHRDRGIIFNNGPTWKDIRRFSLTTLRNYGMGKQGNESRIQREAHFLLEALRKTQGQPFDPTFLIGCAPCNVIADILFRKHFDYNDEKFLRLMYLFNENFHLLSTPWLQLYNNFPSFLHYLPGSHRKVIKNVAEVKEYVSERVKEHHQSLDPNCPRDLTDCLLVEMEKEKHSAERLYTMDGITVTVADLFFAGTETTSTTLRYGLLILMKYPEIEEKLHEEIDRVIGPSRIPAIKDRQEMPYMDAVVHEIQRFITLVPSNLPHEATRDTIFRGYLIPKGTVVVPTLDSVLYDNQEFPDPEKFKPEHFLNENGKFKYSDYFKPFSTGKRVCAGEGLARMELFLLLCAILQHFNLKPLVDPKDIDLSPIHIGFGCIPPRYKLCVIPRS
Turning to B1, the Km was determined as 2980 µM and the Vmax was 6.01e-05 µmol/min/mg.
